This is a sample that favours compounds with a hit; in the whole collection about 3.5% have one here.
RGS4 pot – RGS4 potentiation or activation; B-score at 10 µM; AID 463111; HEK293 M3R/inducible RGS4, carbachol calcium flux Fluo4; active compounds read low; actives 0.92% (n = 310,000);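 active = B-score of the integrated calcium signal more than 4 SD below the library mean, with starting fluorescence not abnormally high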;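 note: negative B-score means reduced calcium response which marks RGS4 activation or potentiation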
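test system = M3R-expressing HEK293 line, RGS4 induced by doxycycline | probe or stimulus = carbachol at ECmax as muscarinic agonist stimulus | timing = dye loading 30 min 37 °C, buffer rest 30 min RT | signal = calcium dye Fluo4 fluorescence | evaluation = B score from integrated fluorescence ratio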
MrgX1 agonist – human MrgX1 receptor agonism, primary screen | actives 0.44% (n = 310,000) | MrgX1-HEK293 cells, Fluo-4 calcium fluorescence, agonist mode; active compounds read high | B-score at 10 µM;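 active = calcium response B-score plate-corrected fluorescence ratio at least 3 library SD, with starting fluorescence B-score inside 5 SD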
Target sequence (Q96LB2 whole entry, looked up): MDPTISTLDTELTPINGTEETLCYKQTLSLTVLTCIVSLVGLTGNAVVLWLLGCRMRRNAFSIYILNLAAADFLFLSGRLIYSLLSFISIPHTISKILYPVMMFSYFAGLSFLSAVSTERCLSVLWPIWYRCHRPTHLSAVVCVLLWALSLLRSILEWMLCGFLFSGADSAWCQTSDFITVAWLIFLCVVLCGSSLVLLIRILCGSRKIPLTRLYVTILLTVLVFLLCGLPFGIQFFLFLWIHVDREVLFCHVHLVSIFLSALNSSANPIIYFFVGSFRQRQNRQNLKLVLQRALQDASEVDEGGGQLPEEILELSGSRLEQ
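Test system: HEK293 cells stably expressing human MrgX1 receptor; amount: 15,000 cells per well; doses: compound delivered in addition one of three; times: overnight plating before 1 h dye loading; detection: Fluo-4 NW calcium-flux fluorescence, kinetic read; read-out basis: B-scored fluorescence response ratio; controls: positive and negative controls per plate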
RGS4 block – human RGS4 inhibition | P49798 | HEK293 M3R/RGS4 inducible, Fluo-4 calcium flux; active compounds read high; triggered by carbachol at its EC20 | B-score at 10 µM | actives 0.45% (n = 310,000) | AID 463165;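 active = B-score, a plate-corrected calcium signal, over three deviations above library mean, with baseline fluorescence within five deviations of library mean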;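 note: RGS4 expression induced by doxycycline in cells with stable M3 receptor; B-score is computed from the integrated fluorescence ratio over baseline after carbachol; higher B-score means a larger calcium signal and so more RGS4 inhibition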
MrgX1 antag – antagonists of human MrgX1 receptor | B-score at 10 µM | actives 1.3% (n = 310,000) | MRGX1-HEK293 calcium flux, Fluo-4, BAM8-22 antagonism; active compounds read low;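 active = calcium-response B-score plate-corrected more than 3 library SD below zero, starting fluorescence within 5 deviations, no agonist response on first addition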;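 note: peak minus trough fluorescence over baseline after final BAM8-22 challenge near maximal dose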
MrgX1 allo act – allosterically activates human MrgX1 receptor signaling; MrgX1-HEK293, Fluo-4 calcium flux, FDSS; active compounds read high; Q96LB2; B-score at 10 µM; actives 0.63% (n = 310,000);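 active = plate-corrected calcium response at least 3 library SD above typical, normal starting fluorescence, not activating the receptor alone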;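 note: compound read alongside a low EC10 to EC30 dose of BAM8-22 agonist; peak minus trough fluorescence over baseline measured at the second addition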
* = called active by the depositor.

How did Cc1sc(NC(=O)c2cc(-c3ccc(Cl)cc3)nc3ccccc23)c(C(N)=O)c1C do in these assays?
RGS4 pot: inactive; MrgX1 agonist: inactive; RGS4 block: inactive; MrgX1 antag: inactive; MrgX1 allo act: inactive

How did CC1(C)COCN1S(=O)(=O)c1ccc(C(=O)Nc2nnc(-c3ccc(Cl)s3)o2)cc1 do in these assays?
RGS4 pot: inactive; MrgX1 agonist: 80*; RGS4 block: inactive; MrgX1 antag: inactive; MrgX1 allo act: inactive

How did Cc1ccc(N=C(NOCc2ccc(Cl)cc2Cl)c2nonc2N)c(C)c1 do in these assays?
RGS4 pot: -7.6*; MrgX1 agonist: inactive; RGS4 block: inactive; MrgX1 antag: inactive; MrgX1 allo act: inactive

How did O=C(O)c1ccccc1NS(=O)(=O)c1cccc(C(F)(F)F)c1 do in these assays?
RGS4 pot: inactive; MrgX1 agonist: inactive; RGS4 block: inactive; MrgX1 antag: inactive; MrgX1 allo act: inactive

What do the screens show for `CCOC(=O)c1oc2cccc(OCC(O)CNC(C)C)c2c1C` (configuration not stated)?
RGS4 pot: inactive; MrgX1 agonist: inactive; RGS4 block: inactive; MrgX1 antag: inactive; MrgX1 allo act: inactive

What do the screens show for `CCC1=NN2C(=N)/C(=C\c3ccc(OCCOc4ccc(NC(C)=O)cc4)cc3)C(=O)N=C2S1`?
RGS4 pot: inactive; MrgX1 agonist: inactive; RGS4 block: inactive; MrgX1 antag: inactive; MrgX1 allo act: 11*

How did CN1/C(=C\C=C2/SC(=S)NC2=O)C(C)(C)c2ccccc21 do in these assays?
RGS4 pot: inactive; MrgX1 agonist: 28*; RGS4 block: inactive; MrgX1 antag: inactive; MrgX1 allo act: inactive

How did COc1cc2ccccc2cc1C(=O)NCC(c1cccs1)N(C)C (configuration not stated) do in these assays?
RGS4 pot: inactive; MrgX1 agonist: inactive; RGS4 block: inactive; MrgX1 antag: inactive; MrgX1 allo act: inactive

What do the screens show for `O=C(NCC1CCCO1)c1nn2c(C(F)(F)F)cc(-c3cc(Br)cs3)nc2c1Br` (configuration not stated)?
RGS4 pot: inactive; MrgX1 agonist: 33*; RGS4 block: inactive; MrgX1 antag: inactive; MrgX1 allo act: inactive

How did CC1CN(CCCCOc2cccc(Oc3ccccc3)c2)CC(C)O1 (configuration not stated) do in these assays?
RGS4 pot: inactive; MrgX1 agonist: inactive; RGS4 block: inactive; MrgX1 antag: inactive; MrgX1 allo act: inactive

How did COc1ccc(NC(=O)C2CC(=O)N=C(N)S2)cc1 (configuration not stated) do in these assays?
RGS4 pot: inactive; MrgX1 agonist: inactive; RGS4 block: inactive; MrgX1 antag: inactive; MrgX1 allo act: inactive

What do the screens show for `O=C(Nc1nnc2n1CCS2)c1ccc(Br)o1`?
RGS4 pot: inactive; MrgX1 agonist: inactive; RGS4 block: inactive; MrgX1 antag: inactive; MrgX1 allo act: inactive

How did Cc1cccc(NC(=S)NCC(C)CSc2ccc(Cl)cc2)c1 (configuration not stated) do in these assays?
RGS4 pot: inactive; MrgX1 agonist: inactive; RGS4 block: inactive; MrgX1 antag: -6.4*; MrgX1 allo act: inactive

How did CCOC(=O)C1(CCSC)NC(c2ccco2)C2C(=O)N(C)C(=O)C21 (configuration not stated) do in these assays?
RGS4 pot: inactive; MrgX1 agonist: inactive; RGS4 block: inactive; MrgX1 antag: inactive; MrgX1 allo act: inactive

Results for CCCOc1ccc(NC(=O)Cc2ccc(S(=O)(=O)N3CCOCC3)s2)cc1OCCC ?
RGS4 pot: inactive; MrgX1 agonist: inactive; RGS4 block: inactive; MrgX1 antag: -4.7*; MrgX1 allo act: inactive

How did COc1ccc(C2CC2C(C)=O)cc1 (configuration not stated) do in these assays?
RGS4 pot: inactive; MrgX1 agonist: 30*; RGS4 block: inactive; MrgX1 antag: inactive; MrgX1 allo act: inactive

How did C/C(=N\NC(=O)C1(C)CC1(Br)Br)c1cccc(NC(=O)C(C)(C)C)c1 (configuration not stated) do in these assays?
RGS4 pot: inactive; MrgX1 agonist: inactive; RGS4 block: inactive; MrgX1 antag: inactive; MrgX1 allo act: inactive

What do the screens show for `COc1ccccc1-c1cnn2c(NCc3ccccc3)cc(C)nc12`?
RGS4 pot: -7.3*; MrgX1 agonist: inactive; RGS4 block: inactive; MrgX1 antag: inactive; MrgX1 allo act: inactive
